SMILES strings stand for the structures.

One experiment addresses D(1A) dopamine receptor (Sus scrofa, UniProt P50130). Briefly: Displacement of [3H]SCH-23390 from dopamine D1 receptor in pig striatal membranes. It counts as cell membranes, Striatum, Membrane. The method in brief:
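Competition binding with D1-selective radioligand [3H]SCH23390 on porcine striatal membranes; Ki values are means of two to four individual competition experiments, each run in triplicate.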

Experiment [1] addresses T1, D(2) dopamine receptor (Homo sapiens, UniProt P14416). Briefly: Displacement of [3H]Spiperone from human dopamine D2 long receptor expressed in CHO cells. It is filed as cell-based. The gist of the method:
(§1)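 Competition for [3H]spiperone binding to cloned human receptor (D2long, D2short or D4.4) stably expressed in CHO cells; Ki values are means of two to four individual competition experiments, each run in triplicate.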
(In general: In a radioligand displacement assay an active substance lowers the binding of a labelled ligand.)

The target of experiment [2] is T1, D(2) dopamine receptor. Briefly: Displacement of [3H]Spiperone from human dopamine D2 short receptor expressed in CHO cells. It is filed as cell-based. The gist of the method: as §1
Experiment [3] has as its target T2, D(3) dopamine receptor (Homo sapiens, UniProt P35462). Briefly: Displacement of [3H]Spiperone from human dopamine D3 receptor expressed in CHO cells. It is filed as cell-based.
For the next experiment, the target named is T3, D(4) dopamine receptor (Homo sapiens, UniProt P21917).
T3 sequence (P21917 whole entry): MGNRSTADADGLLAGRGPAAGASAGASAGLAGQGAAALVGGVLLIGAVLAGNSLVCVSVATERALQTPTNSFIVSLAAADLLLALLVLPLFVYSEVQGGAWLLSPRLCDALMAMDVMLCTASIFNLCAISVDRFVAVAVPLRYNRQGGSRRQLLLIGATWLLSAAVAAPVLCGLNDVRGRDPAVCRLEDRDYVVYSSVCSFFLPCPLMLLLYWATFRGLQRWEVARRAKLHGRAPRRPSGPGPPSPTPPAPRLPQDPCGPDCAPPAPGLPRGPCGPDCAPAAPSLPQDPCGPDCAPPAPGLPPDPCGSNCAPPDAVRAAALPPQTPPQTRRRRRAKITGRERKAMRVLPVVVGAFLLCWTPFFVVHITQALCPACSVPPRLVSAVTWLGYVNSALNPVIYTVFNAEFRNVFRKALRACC
Briefly: Displacement of [3H]Spiperone from human dopamine D4.4 receptor expressed in CHO cells. It is filed as cell-based. The gist of the method:
as §1

Experiment [4] is described as follows: Displacement of [3H]WAY-100635 from pig 5-HT1A receptor. Set-up: species or system Sus scrofa.
In experiment [5] the target is 5-hydroxytryptamine receptor 2A (Sus scrofa, UniProt P50129). Briefly: Displacement of [3H]Ketanserin from pig 5-HT2 receptor.
Chain of 5-hydroxytryptamine receptor 2A (P50129 whole entry): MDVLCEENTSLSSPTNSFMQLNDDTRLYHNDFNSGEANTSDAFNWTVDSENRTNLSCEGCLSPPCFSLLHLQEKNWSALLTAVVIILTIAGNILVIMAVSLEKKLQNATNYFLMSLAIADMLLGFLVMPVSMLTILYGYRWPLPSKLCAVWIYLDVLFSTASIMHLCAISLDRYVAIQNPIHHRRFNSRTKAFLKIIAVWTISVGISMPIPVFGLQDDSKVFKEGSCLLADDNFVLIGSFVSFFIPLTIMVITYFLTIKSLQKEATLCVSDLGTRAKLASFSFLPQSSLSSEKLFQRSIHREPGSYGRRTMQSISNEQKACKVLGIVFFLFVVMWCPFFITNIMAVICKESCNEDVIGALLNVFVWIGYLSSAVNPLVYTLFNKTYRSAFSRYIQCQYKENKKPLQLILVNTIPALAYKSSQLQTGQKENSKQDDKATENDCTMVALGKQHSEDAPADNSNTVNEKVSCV
A short description of experiment [6]: Displacement of [3H]Prazosin from pig adrenergic alpha1 receptor. Set-up: species or system Sus scrofa.
Experiment [7] has as its target T2, D(3) dopamine receptor. Briefly: Agonist activity at human dopamine D3 receptor expressed in dhfr-deficient CHO cells assessed as [3H]thymidine incorporation. It counts as functional, cell-based. (In general: Dividing cells build labelled thymidine or BrdU into new DNA.)
A short description of experiment [8]: Selectivity ratio of Ki for dopamine D2 long receptor to Ki for dopamine D3 receptor.
Experiment [9] deals with T2, D(3) dopamine receptor. Briefly: Binding affinity to dopamine D3 receptor.

Chain of D(1A) dopamine receptor (P50130 whole entry): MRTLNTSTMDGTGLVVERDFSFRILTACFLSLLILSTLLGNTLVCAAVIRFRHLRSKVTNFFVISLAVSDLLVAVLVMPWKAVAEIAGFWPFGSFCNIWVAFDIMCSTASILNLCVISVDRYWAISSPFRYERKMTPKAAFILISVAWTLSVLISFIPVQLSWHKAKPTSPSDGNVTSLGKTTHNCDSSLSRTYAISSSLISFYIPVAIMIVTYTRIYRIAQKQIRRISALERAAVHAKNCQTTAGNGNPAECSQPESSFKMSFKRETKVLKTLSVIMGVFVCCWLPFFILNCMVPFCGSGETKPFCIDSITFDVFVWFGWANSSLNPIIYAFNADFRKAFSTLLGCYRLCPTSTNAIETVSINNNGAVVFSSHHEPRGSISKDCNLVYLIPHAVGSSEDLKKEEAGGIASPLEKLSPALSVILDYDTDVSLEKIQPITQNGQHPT
T2 sequence (P35462 whole entry): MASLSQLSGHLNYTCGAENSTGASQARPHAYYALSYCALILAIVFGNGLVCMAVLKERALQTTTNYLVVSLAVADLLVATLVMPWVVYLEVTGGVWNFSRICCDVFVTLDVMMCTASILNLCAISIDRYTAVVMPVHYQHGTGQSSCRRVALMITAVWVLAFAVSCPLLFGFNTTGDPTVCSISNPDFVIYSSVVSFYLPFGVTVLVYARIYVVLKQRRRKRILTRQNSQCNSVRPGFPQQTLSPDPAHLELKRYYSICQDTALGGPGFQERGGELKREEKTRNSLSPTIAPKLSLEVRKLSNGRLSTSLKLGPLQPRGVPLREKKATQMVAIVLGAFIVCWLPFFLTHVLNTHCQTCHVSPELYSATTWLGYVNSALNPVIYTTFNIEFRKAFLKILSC
T1 sequence (P14416 whole entry): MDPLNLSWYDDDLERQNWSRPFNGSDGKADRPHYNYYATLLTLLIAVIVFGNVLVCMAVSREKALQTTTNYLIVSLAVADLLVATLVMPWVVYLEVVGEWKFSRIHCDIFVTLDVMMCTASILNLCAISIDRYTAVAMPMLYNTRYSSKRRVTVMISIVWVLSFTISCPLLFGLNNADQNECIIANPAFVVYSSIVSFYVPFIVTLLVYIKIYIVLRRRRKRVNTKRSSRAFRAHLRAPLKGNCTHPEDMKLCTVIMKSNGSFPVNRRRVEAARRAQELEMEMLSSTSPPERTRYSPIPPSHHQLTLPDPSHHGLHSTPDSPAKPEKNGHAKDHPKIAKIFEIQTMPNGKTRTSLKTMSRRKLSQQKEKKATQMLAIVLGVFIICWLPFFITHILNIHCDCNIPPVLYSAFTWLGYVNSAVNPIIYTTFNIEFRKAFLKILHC

Consider `COc1ccccc1N1CCN(CCCCN2CCc3cc(-c4ccco4)ccc3C2=O)CC1`, for which the Ki at D(1A) dopamine receptor was 580 nM; on D(2) dopamine receptor [1] it was 16 nM; at D(2) dopamine receptor [2], 4.8 nM; on D(3) dopamine receptor [3] it was 0.21 nM; at D(4) dopamine receptor, 3.3 nM; in experiment [4] it was 19 nM. In addition, the values for the Ki in experiment [5] and in experiment [6] were 330 nM and 1.6 nM, respectively. The EC50 on D(3) dopamine receptor [7] stood at 2.3 nM.

As for `Cc1nc(-c2ccc(C(=O)N[C@H]3CC[C@H](CCN4CCc5ccc(S(C)(=O)=O)cc5CC4)CC3)cc2)no1`, in [8], the Ratio Ki came to 100. On D(3) dopamine receptor [9], the Ki stood at 4 nM.

Take `COc1ccccc1N1CCN(CCCCN2CCc3cc(-c4ccccc4)ccc3C2=O)CC1`: the Ki on D(1A) dopamine receptor was found to be 640 nM; on D(2) dopamine receptor [1] it was 38 nM; on D(2) dopamine receptor [2], 15 nM; on D(3) dopamine receptor [3], 0.25 nM; at D(4) dopamine receptor it was 3.4 nM; in experiment [4], 38 nM. Moreover, the Ki in experiment [5] is 330 nM; in experiment [6], 5.4 nM. The EC50 on D(3) dopamine receptor [7] amounted to 3.3 nM.

Turning to `COc1ccccc1N1CCN(CCCCN2CCc3ccccc3C2=O)CC1`, the Ki came to 2500 nM at D(1A) dopamine receptor; 21 nM at D(2) dopamine receptor [1]; 7 nM on D(2) dopamine receptor [2]; 1.9 nM on D(4) dopamine receptor; 2.4 nM in experiment [4]; 990 nM in experiment [5]. The molecule also gave a Ki in experiment [6] of 2.3 nM.

On to `C#Cc1ccc2c(c1)CCN(CCCCN1CCN(c3ccccc3OC)CC1)C2=O`, for which the Ki came out at 1900 nM at D(1A) dopamine receptor; 24 nM on D(2) dopamine receptor [1]; 8.8 nM at D(2) dopamine receptor [2]; 0.5 nM on D(3) dopamine receptor [3]; 4.1 nM at D(4) dopamine receptor; 14 nM in experiment [4]. The values for the Ki in experiment [5] and in experiment [6] were 920 nM and 2.4 nM, respectively.

With `CC(=O)Nc1ccc(CCN2C[C@@H]3COc4ccc(C#N)cc4[C@H]3C2)cc1`, the Ratio Ki in experiment [8] is 37. At D(3) dopamine receptor [9], the Ki was found to be 2 nM.

Turning to `COc1ccccc1N1CCN(CCCCN2CCCc3cc(-c4cccs4)ccc3C2=O)CC1`, the Ki at D(1A) dopamine receptor amounted to 920 nM; at D(2) dopamine receptor [1] it was 5.1 nM; at D(2) dopamine receptor [2] it was 2.1 nM; on D(3) dopamine receptor [3] it was 0.29 nM; at D(4) dopamine receptor it was 2.9 nM; in experiment [4], 68 nM. In addition, the results for the Ki in experiment [5] and in [6] were 530 nM and 9.7 nM, respectively.

Regarding `COc1ccccc1N1CCN(CCCCN2CCc3cc(-c4cccs4)ccc3C2=O)CC1`, the inhibition constant (Ki) at D(1A) dopamine receptor was determined as 480 nM; on D(2) dopamine receptor [1], 11 nM; on D(2) dopamine receptor [2], 6.9 nM; at D(3) dopamine receptor [3] it was 0.12 nM; on D(4) dopamine receptor it was 2.3 nM; in experiment [4], 6.2 nM. Moreover, the Ki in experiment [5] is 190 nM; in experiment [6], 3.7 nM. Moreover, at D(3) dopamine receptor [7], the EC50 worked out at 2.8 nM.

On to `COc1ccccc1N1CCN(CCCCN2CCCc3ccccc3C2=O)CC1`, for which the Ki was determined as 2900 nM on D(1A) dopamine receptor; 3.9 nM on D(2) dopamine receptor [1]; 1.5 nM at D(2) dopamine receptor [2]; 0.27 nM at D(3) dopamine receptor [3]; 1.3 nM at D(4) dopamine receptor; 1.7 nM in experiment [4]. Moreover, the Ki came out at 1100 nM in experiment [5] and 5.7 nM in experiment [6]. For the same molecule, at D(3) dopamine receptor [7], the concentration for a half-maximal effect (EC50) is 0.33 nM.

On to `COc1ccccc1N1CCN(CCCCN2CCc3cc(C#N)ccc3C2=O)CC1`, for which the Ki on D(1A) dopamine receptor came out at 3200 nM; on D(2) dopamine receptor [1], 38 nM; at D(2) dopamine receptor [2], 22 nM; on D(3) dopamine receptor [3] it was 1.3 nM; on D(4) dopamine receptor, 6.1 nM; in [4] it was 3.8 nM. Besides, the values for the Ki in experiment [5] and in experiment [6] were 430 nM and 3.8 nM, respectively.

For `COc1ccccc1N1CCN(CCCCN2CCc3cc(-c4ccncc4)ccc3C2=O)CC1`, the Ki came out at 380 nM on D(1A) dopamine receptor; 0.12 nM on D(3) dopamine receptor [3]; 3.4 nM on D(4) dopamine receptor; 13 nM in experiment [4]; 160 nM in experiment [5]; 2.2 nM in experiment [6].

For `COc1ccccc1N1CCN(CCCCN2CCc3cc(F)ccc3C2=O)CC1`, the Ki at D(1A) dopamine receptor worked out at 2300 nM; at D(2) dopamine receptor [1] it was 26 nM; at D(2) dopamine receptor [2], 9.2 nM; at D(3) dopamine receptor [3] it was 1.6 nM; at D(4) dopamine receptor it was 2.8 nM; in [4] it was 1.7 nM. Besides, the figures for the Ki in [5] and in experiment [6] were 840 nM and 3.1 nM, respectively.

Regarding `COc1ccccc1N1CCN(CCCCN2CCc3c(cccc3-c3ccccc3)C2=O)CC1`, the Ki at D(1A) dopamine receptor came to 220 nM; at D(2) dopamine receptor [1], 52 nM; on D(2) dopamine receptor [2], 63 nM; on D(3) dopamine receptor [3] it was 12 nM; on D(4) dopamine receptor it was 9.8 nM; in [4], 47 nM. The Ki in experiment [5] was 230 nM; in experiment [6], 1.3 nM.

`COc1ccccc1N1CCN(CCCCNC(=O)c2ccc(-c3ccc(C(C)=O)cc3)cc2)CC1`: in experiment [8], the Ratio Ki came to 130.

For the molecule `COc1ccc2c(c1)CCCN(CCCCN1CCN(c3ccccc3OC)CC1)C2=O`, the Ki at D(1A) dopamine receptor worked out at 2100 nM; at D(2) dopamine receptor [1] it was 3.2 nM; on D(2) dopamine receptor [2], 0.93 nM; on D(3) dopamine receptor [3], 0.27 nM; at D(4) dopamine receptor it was 3 nM; in [4], 2.5 nM. Besides, the Ki was determined as 810 nM in experiment [5] and 3.7 nM in experiment [6].

What is called Ki is the equilibrium dissociation constant of an inhibitor or competing ligand from its target. A low value points to tighter binding. In general, EC50 refers to the concentration giving half of the maximal effect.

The values above are taken from ChEMBL document CHEMBL1770099, “Aromatic ring functionalization of benzolactam derivatives: new potent dopamine D3 receptor ligands” (Bioorg Med Chem Lett, 2011).
